According to ChEMBL document CHEMBL2057168, “(1aR,5aR)1a,3,5,5a-Tetrahydro-1H-2,3-diaza-cyclopropa[a]pentalene-4-carboxylic acid (MK-1903): a potent GPR109a agonist that lowers free fatty acids in humans” (J Med Chem, 2012):
Calls of active or inactive are those of the source. The rule behind the calls is not given here.

Assays:
Homo sapiens [1] = assay: Activation of GPR109a receptor in human assessed as PGD2 metabolite level in urine at 10 to >10 mg, po; assay type: functional, organism-based
[2] = AUC (0 to 24 hrs) in human at titreated po dose administered from day 1 to 4 followed by 200 mg, po QD administered up to day 11 measured on day 4; assay type: ADME, organism-based; parameters: dose 200 mg, time < 24 hr, route oral; conditions: plasma
Procedure, shortened: (§1)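 Double-blind, placebo-controlled, randomized dose-escalation study in healthy male volunteers, six cohorts of eight (six active, two placebo). Oral dose on day 1, two-day washout, then dosing days 4–11; the 200 mg qd cohort was titrated over days 1–4. Venous blood taken predose and at 0.5–12 h on days 1, 4 and 11; plasma drug measured. τ 12 h (bid), 24 h (qd), 8 h (tid), 6 h (qid).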

Mus musculus = assay: Dose normalized Cmax in po dosed mouse; assay type: ADME, organism-based; conditions: in vivo
[3] = Cmin in human at 150 mg, po TID administered on day 1 followed by 2-days wash out period after which dosing continued up to day 11 measured on day 11 at 8 hrs; assay type: ADME, organism-based; conditions: in vivo, read-out: Cmin
Procedure, shortened: (§2)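 Healthy male volunteers took part in a double-blind, randomized, placebo-controlled dose-escalation study, with cohorts of 8 (6 on drug, 2 on placebo). Each subject got an oral dose on day 1, then a 2-day washout, then dosing on days 4–11. The 200 mg qd group was titrated over days 1–4. Venous plasma was sampled predose and 0.5–12 h postdose on days 1, 4 and 11, and predose on days 5–10 for troughs.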

[4] = Tmax in human at 150 mg, po BID administered on day 1 followed by 2-day wash out period after which dosing continued up to day 11 measured on day 4; assay type: ADME, organism-based; conditions: in vivo
Procedure, shortened: (§3)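 Double-blind, placebo-controlled, randomized multiple oral dose study in healthy male volunteers (cohorts of eight; six active, two placebo). Dose given on day 1, then a two-day washout, then dosing days 4–11; for the QD arm, subjects were titrated over days 1–4. Venous plasma sampled predose and 0.5, 1, 1.5, 2, 4, 6, 8, 10, 12 h postdose on days 1, 4 and 11. Tmax reported as median (min–max).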

Homo sapiens [5] = assay: Antidyslipedic activity in human assessed as decrease in free fatty acid level at 50 to 200 mg, po administered as a single dose measured up to 8 hrs relative to placebo control; assay type: functional, organism-based
[6] = AUC (0 to 12 hrs) in human at 50 mg, po BID administered on day 1 followed by 2-day wash out period after which dosing continued up to day 11 measured on day 1; assay type: ADME, organism-based; parameters: dose 50 mg, time < 12 hr, route oral; conditions: plasma; procedure, shortened: as §1
[7] = Volume of distribution in rhesus monkey; assay type: ADME, organism-based, Macaca mulatta; conditions: in vivo
[8] = AUC (0 to 12 hrs) in human at 150 mg, po BID administered on day 1 followed by 2-day wash out period after which dosing continued up to day 11 measured on day 11; assay type: ADME, organism-based; parameters: dose 150 mg, time < 12 hr, route oral; conditions: plasma; procedure, shortened: as §1
[9] = Oral bioavailability in Sprague-Dawley rat at 10 mg/kg; assay type: ADME, organism-based; conditions: in vivo
Procedure, shortened: (§4)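 Male Sprague-Dawley rats were dosed at 10 mg/kg po or 2 mg/kg iv in 80% PEG400/20% phosphate-buffered saline, fasted overnight before the oral dose. Jugular blood was sampled serially from 0.25 to 21 h over 24 h, and heparinized plasma was prepared. Drug was assayed by HPLC/MS/MS (quantitation range 1–2000 ng/mL).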

[10] = Cmax in human at 150 mg, po BID administered on day 1 followed by 2-day wash out period after which dosing continued up to day 11 measured on day 4; assay type: ADME, organism-based; parameters: dose 150 mg, route oral; conditions: in vivo; procedure, shortened: as §2
[11] = AUC (0 to 24 hrs) in human at titreated po dose administered from day 1 to 4 followed by 200 mg, po QD administered up to day 11 measured on day 11; assay type: ADME, organism-based; parameters: time < 24 hr, dose 200 mg, route oral; conditions: plasma; procedure, shortened: as §1
Homo sapiens [12] = assay: Antidyslipidemic activity in human assessed as decrease in free fatty acid level titreated po dose administered from day 1 to 4 followed by 200 mg, po QD administered up to day 11 measured on day 4 and 11; assay type: functional, organism-based
Procedure, shortened: (§5)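 Healthy male volunteers in a randomized, double-blind, placebo-controlled multiple-dose study, six active and two placebo subjects per cohort. Oral dosing on day 1, two-day washout, then days 4–11, with titration over days 1–4 for the qd arm.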

Rattus norvegicus [13] = assay: Dose normalized Cmax in Sprague-Dawley rat at 10 mg/kg, po; assay type: ADME, organism-based; parameters: dose 10 mg/kg, route oral; conditions: in vivo; procedure, shortened: as §4
Homo sapiens [14] = assay: Antidyslipedic activity in human assessed as decrease in free fatty acid level at 50 to 200 mg, po administered as a single dose measured after 1 to 2 hrs relative to placebo control; assay type: functional; parameters: scale not given: the % may be the effect or the level left
[15] = Terminal half life in rhesus monkey; assay type: ADME, organism-based, Macaca mulatta; conditions: in vivo, read-out: beta t1/2 (converted)
Homo sapiens [16] = assay: Cmin in human at 50 mg, po BID administered on day 1 followed by 2-day wash out period after which dosing continued up to day 11 measured on day 1 at 12 hrs; assay type: ADME, organism-based; conditions: in vivo, BLD = below limit of detection; procedure, shortened: as §2
Canis familiaris [17] = assay: Dose normalized Cmax in po dosed dog; assay type: ADME, organism-based, Canis lupus familiaris; conditions: in vivo
[18] = Cmin in human at 50 mg, po BID administered on day 1 followed by 2-day wash out period after which dosing continued up to day 11 measured on day 4 at 12 hrs; assay type: ADME, organism-based; conditions: in vivo, read-out: Cmin; procedure, shortened: as §2
[19] = Apparent half life in human at titreated po dose administered from day 1 to 4 followed by 200 mg, po QD administered up to day 11 measured on day 11; assay type: ADME, organism-based; conditions: in vivo, read-out: t1/2(app) (converted); procedure, shortened: as §1
Homo sapiens [20] = assay: Antidyslipidemic activity in dyslipidemia patient assessed as decrease in free fatty acid level at 150 mg administered TID during four week study; assay type: functional, organism-based
[21] = Cmin in human at 175 mg, po QID administered on day 1 followed by 2-days wash out period after which dosing continued up to day 11 measured on day 1 at 6 hrs; assay type: ADME, organism-based; conditions: in vivo, read-out: Cmin; procedure, shortened: as §2
[22] = AUC (0 to 12 hrs) in human at 150 mg, po BID administered on day 1 followed by 2-day wash out period after which dosing continued up to day 11 measured on day 4; assay type: ADME, organism-based; parameters: dose 150 mg, time < 12 hr, route oral; conditions: plasma; procedure, shortened: as §1
[23] = Oral bioavailability in dog; assay type: ADME, organism-based, Canis lupus familiaris; conditions: in vivo
Homo sapiens [24] = assay: Toxicity in human assessed as occurrence of flushing at 5 to 200 mg, po administered as single dose; assay type: organism-based; conditions: in vivo
Homo sapiens [25] = assay: Toxicity in dyslipedimc patient assessed as flushing at 150 mg administered TID during four week study; assay type: organism-based; conditions: in vivo
Canis familiaris [26] = assay: Dose normalized AUC in po dosed dog; assay type: ADME, organism-based, Canis lupus familiaris; conditions: in vivo
Homo sapiens [27] = assay: Antidyslipidemic activity in human assessed as decrease in free fatty acid level 50 to 150 mg, po BID administered on day 1 followed by 2-days wash out period after which dosing continued up to day 11 measured on day 4 and 11; assay type: functional, organism-based; procedure, shortened: as §5
[28] = Plasma clearance in Sprague-Dawley rat at 2 mg/kg, iv; assay type: ADME, organism-based; parameters: dose 2 mg/kg, route intravenous; procedure, shortened: as §4
[29] = Tmax in human at 50 mg, po BID administered on day 1 followed by 2-day wash out period after which dosing continued up to day 11 measured on day 11; assay type: ADME, organism-based; conditions: in vivo; procedure, shortened: as §3
Rattus norvegicus [30] = assay: Dose normalized AUC in Sprague-Dawley rat at 10 mg/kg, po; assay type: ADME, organism-based; parameters: dose 10 mg/kg, route oral; conditions: in vivo; procedure, shortened: as §4
[31] = Tmax in human at 100 mg, po BID administered on day 1 followed by 2-day wash out period after which dosing continued up to day 11 measured on day 11; assay type: ADME, organism-based; conditions: in vivo; procedure, shortened: as §3
[32] = Cmax in human at 175 mg, po QID administered on day 1 followed by 2-days wash out period after which dosing continued up to day 11 measured on day 4; assay type: ADME, organism-based; parameters: dose 175 mg, route oral; conditions: in vivo; procedure, shortened: as §2

## O=C(O)c1n[nH]c2c1C[C@H]1C[C@@H]21
Homo sapiens [1]
  Activity: Active
[2]
  AUC at 24 h: 0.114 µM·h
Mus musculus
  Cmax/dose: 3.5 µM·kg/mg
[3]
  concentration at 8 h: 0.708 nM
[4]
  Tmax: 1.5 h
Homo sapiens [5]
  Activity: Active
[6]
  AUC at 12 h: 0.0294 µM·h
[7]
  Vd: 0.21 L/kg
[8]
  AUC at 12 h: 0.0788 µM·h
[9]
  bioavailability: 83%
[10]
  Cmax: 31.7 nM
[11]
  AUC at 24 h: 0.119 µM·h
Homo sapiens [12]
  Activity: Active
Rattus norvegicus [13]
  Cmax/dose: 3.7 µM·kg/mg
Homo sapiens [14]
  Activity: 90%
[15]
  half-life: 66 min
Homo sapiens [16]
  Cmin: BLD
Canis familiaris [17]
  Cmax/dose: 17.5 µM·kg/mg
[18]
  concentration at 12 h: 0.023 nM
[19]
  half-life: 276 min
Homo sapiens [20]
  Activity: Active
[21]
  concentration at 6 h: 4.01 nM
[22]
  AUC at 12 h: 0.0803 µM·h
[23]
  bioavailability: 100%
Homo sapiens [24]
  Activity: Toxic
Homo sapiens [25]
  Activity: Non-toxic
Canis familiaris [26]
  AUC/dose: 33.3 µM·kg·h/mg
Homo sapiens [27]
  Activity: Active
[28]
  clearance: 17 mL/min/kg
[29]
  Tmax: 30 min
Rattus norvegicus [30]
  AUC/dose: 5.1 µM·kg·h/mg
[31]
  Tmax: 30 min
[32]
  Cmax: 49.9 nM
